We go through 11 molecules from ChEMBL document CHEMBL1139420, “Antibacterial profile against drug-resistant Staphylococcus epidermidis clinical strain and structure-activity relationship studies of 1H-pyrazolo[3,4-b]pyridine and thieno[2,3-b]pyridine derivatives” (Bioorg Med Chem, 2008).

≈ marks a conversion by molar mass, not a printed value. Calls of active or inactive are those of the source. The calls are words filed in the database; no cut-off is given here.

One data set has as its system Serratia marcescens. The experiment in a line: Antibacterial activity against drug-resistant Serratia marcescens clinical isolate assessed as inhibition zone diameter after 24 hrs by antibacterial susceptibility test. The format is functional, organism-based.
The next data set concerns Proteus mirabilis. The experiment in a line: Antibacterial activity against drug-resistant Proteus mirabilis clinical isolate assessed as inhibition zone diameter after 24 hrs by antibacterial susceptibility test. The format is functional, organism-based.
The next data set has as its system Pseudomonas aeruginosa. The experiment in a line: Antibacterial activity against drug-resistant Pseudomonas aeruginosa clinical isolate assessed as inhibition zone diameter after 24 hrs by antibacterial susceptibility test. The class given is functional, organism-based.
The subject of another data set is Enterobacter cloacae. The experiment in a line: Antibacterial activity against drug-resistant Enterobacter cloacae clinical isolate assessed as inhibition zone diameter after 24 hrs by antibacterial susceptibility test. The class given is functional, organism-based.
For data set [1], the system named is Acinetobacter calcoaceticus. Briefly: Antibacterial activity against drug-resistant Acinetobacter calcoaceticus clinical isolate assessed as inhibition zone diameter after 24 hrs by antibacterial susceptibility test. The format is functional, organism-based.
The next data set deals with Klebsiella pneumoniae. Briefly: Antibacterial activity against drug-resistant Klebsiella pneumoniae clinical isolate assessed as inhibition zone diameter after 24 hrs by antibacterial susceptibility test. The class given is functional, organism-based.
The subject of the next data set is Enterococcus faecalis. Briefly: Antibacterial activity against drug-resistant Enterococcus faecalis clinical isolate assessed as inhibition zone diameter after 24 hrs by antibacterial susceptibility test. The format is functional, organism-based.
In data set [2] the test system is Staphylococcus epidermidis. The experiment in a line: Antibacterial activity against drug-resistant Staphylococcus epidermidis clinical isolate assessed as inhibition zone diameter after 24 hrs by antibacterial susceptibility test. The format is functional.
A short description of data set [3]: Cytotoxicity against human PBMC assessed as cell viability at 700 uM after 3 to 5 days by XTT method. The class given is cell-based. As to conditions: PBMC (peripheral blood mononuclear cells), read-out: Activity. In outline:
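Human PBMCs from healthy donors isolated by density gradient from buffy coats, kept in RPMI 1640 with 10% heat-inactivated FBS, penicillin, streptomycin, 2 mM glutamine, 10 mM Hepes; stimulated 2–3 days with 5 µg/mL PHA, then kept with 5 U/mL IL-2. Compound at 700 µM, 5% CO2, 37 °C; XTT added, OD 450 nm after 2 h; duplicate, at least three times.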
A general note: Formazan colour is commonly taken as a measure of viable cells.

Data set [4] deals with Staphylococcus epidermidis. Briefly: Antibacterial activity against drug-resistant Staphylococcus epidermidis clinical isolate at 5 mg/ml. The class given is functional, organism-based. The method, boiled down: (§1)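 Growth-curve assay on fluoro-substituted derivatives (ortho-, meta-, para-F). Logarithmic-phase cultures incubated with compound at 1× and 10× MIC and at 5 mg/mL. Optical density at 560 nm monitored over 6 h and expressed as growth (%) relative to untreated control.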

The subject of another data set is Escherichia coli. Briefly: Antibacterial activity against drug-resistant Escherichia coli clinical isolate assessed as inhibition zone diameter after 24 hrs by antibacterial susceptibility test. The class given is functional, organism-based.
Data set [5] deals with Staphylococcus epidermidis. The experiment in a line: Antibacterial activity against drug-resistant Staphylococcus epidermidis clinical isolate after 24 hrs by macro-dilution broth method. The class given is functional.
Data set [6] has as its system Staphylococcus epidermidis. Briefly: Antibacterial activity against drug-resistant Staphylococcus epidermidis clinical isolate at 10 times MIC. The class given is functional, organism-based. The method, boiled down:
as §1

Data set [7] concerns Staphylococcus epidermidis. Briefly: Antibacterial activity against drug-resistant Staphylococcus epidermidis clinical isolate at 16 ug/ml. The format is functional, organism-based.

Turning to `O=C(O)c1cnc2c(cnn2-c2ccccc2)c1Nc1ccc(F)cc1`, the result (with Serratia marcescens; with Proteus mirabilis; in the data set on Pseudomonas aeruginosa; with Enterobacter cloacae; in data set [1]; with Klebsiella pneumoniae) was inactive. The outcome (with Enterococcus faecalis; in [4]; with Escherichia coli) was inactive. In addition, the “inhibition zone (IZ)” value in data set [2] was found to be 0 mm. Moreover, the viability at 700 µM in data set [3] is 100%.
The MIC is the lowest concentration found to suppress growth. A higher MIC goes with weaker potency. For `COc1cccc(Nc2c(C(=O)O)cnc3c2cnn3-c2ccccc2)c1`, the result (with Serratia marcescens; with Proteus mirabilis; with Pseudomonas aeruginosa; in the data set on Enterobacter cloacae; in data set [1]; in the data set with Klebsiella pneumoniae) was inactive. In addition, the result in the data set with Enterococcus faecalis and with Escherichia coli was inactive. The “inhibition zone (IZ)” value in data set [2] was 15 mm. The MIC in [5] is 16 µg/mL (≈ 44.4 µM). The viability at 700 µM in [3] was 100%.
Consider `O=C(O)c1cnc2c(cnn2-c2ccccc2)c1Nc1ccccc1F`, for which the result in data set [4] was inactive.
On to `O=C(O)c1cnc2c(cnn2-c2ccccc2)c1Nc1cccc(Br)c1`, for which the result (in the data set on Serratia marcescens; with Proteus mirabilis; in the data set on Pseudomonas aeruginosa; in the data set with Enterobacter cloacae; in data set [1]; in the data set with Klebsiella pneumoniae) was inactive. Besides, the result in the data set on Enterococcus faecalis and with Escherichia coli was inactive. For the same molecule, the “inhibition zone (IZ)” value in data set [2] is 17 mm. In data set [5], the MIC was found to be 16 µg/mL (≈ 39.1 µM). In addition, the viability at 700 µM in [3] was 100%.
Take `O=C(O)c1cnc2c(cnn2-c2ccccc2)c1Nc1cccc(Cl)c1`: the outcome (in the data set on Serratia marcescens; with Proteus mirabilis; in the data set with Pseudomonas aeruginosa; in the data set on Enterobacter cloacae; in [1]; in the data set with Klebsiella pneumoniae) was inactive. The outcome in the data set on Enterococcus faecalis and in the data set with Escherichia coli was inactive. Also, the “inhibition zone (IZ)” value in data set [2] was found to be 17 mm. In data set [5], this molecule returned an MIC of 16 µg/mL (≈ 43.9 µM). The viability at 700 µM in [3] worked out at 100%.
With `O=C(O)c1cnc2c(cnn2-c2ccccc2)c1Nc1cccc(F)c1`, the outcome (in the data set on Serratia marcescens; in the data set with Proteus mirabilis; with Pseudomonas aeruginosa; in the data set with Enterobacter cloacae; in data set [1]; in the data set on Klebsiella pneumoniae) was inactive. For the same molecule, the outcome in the data set with Enterococcus faecalis and with Escherichia coli was inactive. Also, the result in data set [6] and in [7] was Active. The “inhibition zone (IZ)” value in data set [2] is listed as 20 mm. The molecule also showed an MIC in data set [5] of 16 µg/mL (≈ 45.9 µM). Further, the viability at 700 µM in data set [3] came to 100%.
Turning to `Cc1cccc(Nc2c(C(=O)O)cnc3c2cnn3-c2ccccc2)c1`, the outcome (with Serratia marcescens; in the data set on Proteus mirabilis; in the data set with Pseudomonas aeruginosa; in the data set with Enterobacter cloacae; in data set [1]; in the data set with Klebsiella pneumoniae) was inactive. For the same molecule, the result in the data set with Enterococcus faecalis and with Escherichia coli was inactive. Moreover, in [2], the “inhibition zone (IZ)” value stood at 16 mm. For the same molecule, in data set [5], inhibition of growth (MIC) required 64 µg/mL (≈ 186 µM). The viability at 700 µM in data set [3] came out at 100%.
On to `O=C(O)c1cnc2sccc2c1Nc1ccc(F)cc1`, for which the result (in the data set on Serratia marcescens; in the data set with Proteus mirabilis; with Pseudomonas aeruginosa; in the data set with Enterobacter cloacae; in [1]; with Klebsiella pneumoniae) was inactive. Moreover, the outcome with Enterococcus faecalis and with Escherichia coli was inactive. For the same molecule, the “inhibition zone (IZ)” value in data set [2] amounted to 0 mm. In data set [3], the viability at 700 µM was 100%.
Regarding `COc1cccc(Nc2c(C(=O)O)cnc3sccc23)c1`, the result (in the data set with Serratia marcescens; in the data set on Proteus mirabilis; in the data set with Pseudomonas aeruginosa; with Enterobacter cloacae; in data set [1]; in the data set on Klebsiella pneumoniae) was inactive. In addition, the result in the data set with Enterococcus faecalis and in the data set on Escherichia coli was inactive. The “inhibition zone (IZ)” value in data set [2] is 0 mm. Besides, the viability at 700 µM in [3] came to 100%.
Consider `O=C(O)c1cnc2sccc2c1Nc1ccccc1`, for which the result (in the data set with Serratia marcescens; with Proteus mirabilis; in the data set on Pseudomonas aeruginosa; in the data set with Enterobacter cloacae; in data set [1]; with Klebsiella pneumoniae) was inactive. Moreover, the result with Enterococcus faecalis and with Escherichia coli was inactive. The “inhibition zone (IZ)” value in data set [2] is reported as 0 mm. In addition, in data set [3], the viability at 700 µM was 100%.
`O=C(O)c1cnc2sccc2c1Nc1cccc(Br)c1`: the outcome (in the data set on Serratia marcescens; with Proteus mirabilis; in the data set with Pseudomonas aeruginosa; in the data set on Enterobacter cloacae; in data set [1]; in the data set with Klebsiella pneumoniae) was inactive. In addition, the result in the data set on Enterococcus faecalis and with Escherichia coli was inactive. The “inhibition zone (IZ)” value in [2] was 0 mm. In data set [3], the viability at 700 µM came to 100%.
